Active and inactive are the calls of the source. The rule behind the calls is not given here.
Tests used:
Rattus norvegicus [1] = test: Plasma concentration in Sprague-Dawley rat carrageenan-induced thermal hyperalgesia model at 3 mg/kg, po; type: ADME, organism-based; parameters: dose 3 mg/kg, route oral; conditions: in vivo
In short: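 Rats given compound orally as a suspension in 0.5% methocel in the carrageenan-induced thermal hyperalgesia model. Plasma sampled immediately after the CITH experiment.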

Rattus norvegicus [2] = test: Antiinflammatory activity in rat assessed as inhibition of complete Freund's adjuvant-induced hind paw edema at 3 mg/kg, po administered 1 day after complete Freund's adjuvant challenge QD for 3 consecutive days measured at 2 hrs post dose on day 1; type: functional
In short: (§1)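 CFA 200 µL injected intraplantar into the left hind paw. From the next day, 1, 3 or 10 mg/kg po once daily for 3 days as a suspension in 0.5% methocel.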

[3] = Oral bioavailability in rhesus monkey at 1 mg/kg; type: ADME, organism-based, Macaca mulatta; conditions: in vivo
In short: (§2)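 Oral bioavailability from a 1 mg/kg po dose (suspension in 0.5% methocel), compared against a 1 mg/kg iv dose (solution in 3:1 PEG300:water).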

[4] = Oral bioavailability in rat at 1 mg/kg; type: ADME, organism-based; conditions: in vivo; in short: as §2
[5] = AUC (0 to 24 hrs) in rat brain at 10 mg/kg, po; type: ADME, organism-based; parameters: time < 24 hr, dose 10 mg/kg, route oral
Canis familiaris = species on record: Canis familiaris; test: Cardiotoxicity in dog assessed as effect on ECG intervals at plasma concentration of up to 24 uM; type: toxicity, organism-based, Canis lupus familiaris
Rattus norvegicus [6] = test: Antihyperalgesic activity in rat assessed as inhibition of complete Freund's adjuvant-induced mechanical hyperalgesia measured as differential weight bearing at 1 mg/kg, po administered 1 day after complete Freund's adjuvant challenge QD for 3 consecutive days measured at 2 hrs post dose on day 1
[7] = Cmax in rat at 10 mg/kg, po; type: ADME, organism-based; parameters: dose 10 mg/kg, route oral; conditions: in vivo
In short: (§3)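 Oral PK at the dose in the line, given as a suspension in 0.5% methocel. […] Reported as mean ± error.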

[8] = Plasma concentration in rat complete Freund's adjuvant-induced inflammation model at 10 mg/kg, po QD for 3 consecutive days measured at 2 hrs post dose on day 1; type: ADME, organism-based; parameters: dose 10 mg/kg, route oral
In short: (§4)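 CFA (200 µL) injected intraplantar into left hind paw; next day rats dosed orally once daily for three consecutive days (1, 3 or 10 mg/kg, suspension in 0.5% methocel). Separate cohort: plasma sampled each day 2 h after dosing.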

[9] = Cmax in rat brain at 10 mg/kg, po; type: ADME, organism-based; parameters: dose 10 mg/kg, route oral
[10] = Cmax in rat at 1 mg/kg, po; type: ADME, organism-based; parameters: dose 1 mg/kg, route oral; conditions: in vivo; in short: as §3
[11] = Plasma concentration in rat complete Freund's adjuvant-induced inflammation model at 3 mg/kg, po QD for 3 consecutive days measured at 2 hrs post dose on day 1; type: ADME, organism-based; parameters: dose 3 mg/kg, route oral; in short: as §4
[12] = Plasma concentration in rat complete Freund's adjuvant-induced inflammation model at 1 mg/kg, po QD for 3 consecutive days measured at 2 hrs post dose on day 1; type: ADME, organism-based; parameters: dose 1 mg/kg, route oral; in short: as §4
[13] = Metabolic stability in rat liver microsomes assessed as compound remaining after 10 min; type: ADME, Microsome; conditions: read-out: Stability
[14] = Clearance in dog at 1 mg/kg, iv; type: ADME, organism-based, Canis lupus familiaris; parameters: dose 1 mg/kg, route intravenous; conditions: in vivo
In short: (§5)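 IV PK at 1 mg/kg, given as a solution in 3:1 PEG300:water. Plasma half-life, clearance and volume of distribution derived.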

[15] = Clearance in rat at 1 mg/kg, iv; type: ADME, organism-based; parameters: dose 1 mg/kg, route intravenous; conditions: in vivo; in short: as §5
[16] = AUC (0 to 24 hrs) in rhesus monkey at 1 mg/kg, po; type: ADME, organism-based, Macaca mulatta; parameters: time < 24 hr, dose 1 mg/kg, route oral; conditions: plasma; in short: as §3
Rattus norvegicus [17] = test: Plasma concentration in Sprague-Dawley rat carrageenan-induced thermal hyperalgesia model at 1 mg/kg, po; type: ADME, organism-based; parameters: dose 1 mg/kg, route oral; conditions: in vivo
In short: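 Plasma sampled immediately after the carrageenan thermal hyperalgesia experiment, following oral dosing as a suspension in 0.5% methocel.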

[18] = Apparent permeability across MDCK cell membrane; type: ADME, cell-based, Canis lupus familiaris; conditions: dog
In short: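 Permeability across MDCK cell monolayers, reported as Papp. Efflux ratio calculated as (B→A)/(A→B).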

Rattus norvegicus [19] = test: Antiinflammatory activity in rat assessed as inhibition of complete Freund's adjuvant-induced hind paw edema at 10 mg/kg, po administered 1 day after complete Freund's adjuvant challenge QD for 3 consecutive days measured at 2 hrs post dose on day 1; type: functional; in short: as §1
Liver microsomes [20] = test: Metabolic stability in human liver microsomes assessed per mg of protein after 1 hr
Rattus norvegicus [21] = test: Antiinflammatory activity in rat assessed as inhibition of complete Freund's adjuvant-induced hind paw edema at 10 mg/kg, po administered 1 day after complete Freund's adjuvant challenge QD for 3 consecutive days measured at 24 hrs post dose on day 3; type: functional; in short: as §1
[22] = Cmax in dog at 1 mg/kg, po; type: ADME, organism-based, Canis lupus familiaris; parameters: dose 1 mg/kg, route oral; conditions: in vivo; in short: as §3
Rattus norvegicus [23] = test: Antiinflammatory activity in Sprague-Dawley rat assessed as inhibition of carrageenan-induced thermal hyperalgesia at 3 mg/kg, po administered 3.5 hrs after carrageenan challenge measured after 5 hrs; type: functional
In short: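 Rat carrageenan-induced thermal hyperalgesia. Dosed orally as a suspension in 0.5% methocel; % inhibition reported at each dose.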

[24] = AUC (0 to 24 hrs) in rat at 1 mg/kg, po; type: ADME, organism-based; parameters: time < 24 hr, dose 1 mg/kg, route oral; conditions: plasma; in short: as §3
[25] = Half life in rhesus monkey at 1 mg/kg, iv; type: ADME, organism-based, Macaca mulatta; parameters: dose 1 mg/kg, route intravenous; conditions: in vivo; in short: as §5
[26] = AUC (0 to 24 hrs) in dog at 10 mg/kg, po; type: ADME, organism-based, Canis lupus familiaris; parameters: time < 24 hr, dose 10 mg/kg, route oral; conditions: plasma; in short: as §3
[27] = Ratio of drug level in brain to plasma in rat at 10 mg/kg, po; type: ADME, organism-based; parameters: dose 10 mg/kg, route oral; conditions: read-out: BPR
[28] = Plasma concentration in rat complete Freund's adjuvant-induced inflammation model at 1 mg/kg, po at 2 hrs on third day; type: ADME, organism-based; parameters: dose 1 mg/kg, route oral; in short: as §4
[29] = Oral bioavailability in dog at 1 mg/kg; type: ADME, organism-based, Canis lupus familiaris; conditions: in vivo; in short: as §2
[30] = Clearance in rhesus monkey at 1 mg/kg, iv; type: ADME, organism-based, Macaca mulatta; parameters: dose 1 mg/kg, route intravenous; conditions: in vivo; in short: as §5
[31] = Cmax in rat brain of complete Freund's adjuvant-induced inflammation model at 10 mg/kg, po; type: ADME, organism-based; parameters: dose 10 mg/kg, route oral
Liver microsomes [32] = test: Metabolic stability in rat liver microsomes assessed per mg of protein at 8.1 mg/kg, po after 2 to 24 hrs; type: ADME, organism-based, Microsome; parameters: dose 8.1 mg/kg, route oral
[33] = molecular target: T1, Transient receptor potential cation channel subfamily V member 1 (Rattus norvegicus, UniProt O35433); type: functional, tissue-based, Sprague-Dawley, Dorsal root ganglion; conditions: read-out: IC50
T1 sequence (O35433 whole entry): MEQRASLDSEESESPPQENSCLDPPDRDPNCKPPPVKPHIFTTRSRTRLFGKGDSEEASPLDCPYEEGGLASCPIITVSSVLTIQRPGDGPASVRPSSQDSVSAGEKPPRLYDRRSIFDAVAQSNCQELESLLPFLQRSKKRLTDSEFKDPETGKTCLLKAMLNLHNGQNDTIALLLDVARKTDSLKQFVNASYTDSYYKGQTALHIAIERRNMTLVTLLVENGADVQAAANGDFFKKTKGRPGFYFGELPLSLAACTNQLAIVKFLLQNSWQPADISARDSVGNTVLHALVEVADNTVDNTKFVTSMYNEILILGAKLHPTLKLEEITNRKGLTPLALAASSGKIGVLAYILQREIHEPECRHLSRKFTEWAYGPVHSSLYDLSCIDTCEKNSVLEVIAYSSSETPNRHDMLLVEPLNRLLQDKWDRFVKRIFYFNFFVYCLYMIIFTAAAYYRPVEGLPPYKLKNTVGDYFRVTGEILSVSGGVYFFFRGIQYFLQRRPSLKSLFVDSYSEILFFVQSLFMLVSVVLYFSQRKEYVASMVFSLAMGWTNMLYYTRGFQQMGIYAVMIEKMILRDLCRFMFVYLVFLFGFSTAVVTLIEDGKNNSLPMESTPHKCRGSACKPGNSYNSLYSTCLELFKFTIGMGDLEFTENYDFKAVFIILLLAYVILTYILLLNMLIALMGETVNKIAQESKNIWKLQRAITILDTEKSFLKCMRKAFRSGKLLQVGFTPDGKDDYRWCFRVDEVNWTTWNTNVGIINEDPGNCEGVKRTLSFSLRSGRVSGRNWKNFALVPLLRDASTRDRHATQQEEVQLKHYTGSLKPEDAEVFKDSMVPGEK

[34] = Volume of distribution in dog at 1 mg/kg, iv; type: ADME, organism-based, Canis lupus familiaris; parameters: dose 1 mg/kg, route intravenous; conditions: in vivo
In short: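 Intravenous dose of 1 mg/kg given as a solution in 3:1 PEG300:water to rat, dog or rhesus monkey. Plasma PK parameters (T1/2, clearance, Vd) derived.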

[35] = Plasma concentration in rat complete Freund's adjuvant-induced inflammation model at 1 mg/kg, po QD for 3 consecutive days measured at 2 hrs post dose on day 2; type: ADME, organism-based; parameters: dose 1 mg/kg, route oral; in short: as §4
Rattus norvegicus [36] = test: Antiinflammatory activity in rat assessed as reversal of complete Freund's adjuvant-induced mechanical hyperalgesia at 1 to 10 mg/kg, po administered 1 day after complete Freund's adjuvant challenge QD for 3 consecutive days measured at 24 hrs post dose on day 2
[37] = molecular target: T1, Transient receptor potential cation channel subfamily V member 1; test: Antagonist activity at Sprague-Dawley rat dorsal root ganglion TRPV1 assessed as inhibition of pH-induced receptor activation; type: functional, tissue-based
In short: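 Rat TRPV1 activated by low pH (5.0–5.5); inhibition measured and IC50 given as the mean of ≥3 experiments.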

[38] = Plasma concentration in rat complete Freund's adjuvant-induced inflammation model at 10 mg/kg, po at 2 hrs on third day; type: ADME, organism-based; parameters: dose 10 mg/kg, route oral; in short: as §4

NC(=O)c1cnc(-c2cnc3c(Nc4ccc(C(F)(F)F)cn4)ccnc3n2)c(C(F)(F)F)c1
concentration (Rattus norvegicus [1]): 1090 nM
inhibition in vivo at 3 mg/kg (Rattus norvegicus [2]): 65%
bioavailability [3]: 38%
bioavailability [4]: 103%
AUC(0-t) at 24 h [5]: 3.4 µM·h
Activity (Canis familiaris): Non-toxic
inhibition in vivo at 1 mg/kg (Rattus norvegicus [6]): 39%
Cmax [7]: 2100 nM
concentration at 2 h [8]: 2430 nM
Cmax [9]: 300 nM
Cmax [10]: 300 nM
concentration at 2 h [11]: 1200 nM
concentration at 2 h [12]: 270 nM
remaining at 10 min [13]: 100%
clearance [14]: 7.4 mL/min/kg
clearance [15]: 25 mL/min/kg
AUC(0-t) at 24 h [16]: 4.9 µM·h
concentration (Rattus norvegicus [17]): 240 nM
Papp [18]: 34 ×10⁻⁶ cm/s
inhibition in vivo at 10 mg/kg (Rattus norvegicus [19]): 85%
Stability (Liver microsomes [20]): 8 pmol
inhibition in vivo at 10 mg/kg (Rattus norvegicus [21]): 70%
Cmax [22]: 500 nM
inhibition in vivo at 3 mg/kg (Rattus norvegicus [23]): 74%
AUC(0-t) at 24 h [24]: 1.4 µM·h
half-life [25]: 4.4 h
AUC(0-t) at 24 h [26]: 68 µM·h
Kp [27]: 0.1
concentration at 2 h [28]: 350 nM
bioavailability [29]: 57%
clearance [30]: 2.8 mL/min/kg
Cmax [31]: 300 nM
Stability (Liver microsomes [32]): < 10 pmol
IC50 [33]: 1.3 nM
Vd [34]: 1.3 L/kg
concentration at 2 h [35]: 360 nM
inhibition (Rattus norvegicus [36]): Active
IC50 [37]: 1.3 nM
concentration at 2 h [38]: 4240 nM

— ChEMBL document CHEMBL1212834, “Pyrido[2,3-b]pyrazines, discovery of TRPV1 antagonists with reduced potential for the formation of reactive metabolites” (Bioorg Med Chem Lett, 2010)
